Measurements: PMC4561049 (Drugs in R&D, 2015)

Tests used:
[1] = system: patients with moderate-to-severe COPD; assay: Population pharmacodynamic Emax model of day 29 trough FEV1 in COPD patients; type: in vivo, human
Method in brief: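 COPD patients (≥40 y, ≥10 pack-years) received inhaled DISKUS test compound for 4 weeks: 100, 400 or 800 μg once daily (morning) or 100, 200 or 400 μg twice daily. Day 29 trough FEV1 (Vitalograph) was the mean of the 11 and 12 h post-evening-dose readings on day 28. An Emax model on total daily dose, with both regimens pooled, was fitted in NONMEM 7 (FOCE with interaction).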

[2] = system: patients with moderate-to-severe COPD; details: cited from earlier work
[3] = system: patients with moderate-to-severe COPD; assay: Relationship between systemic exposure; type: in vivo, human; details: 0 to 4 h, day 1 and day 28; 100-800 μg once daily, 100-400 μg twice daily
Method in brief: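 Individual observed plasma Cmax was plotted against maximum glucose, heart rate, QTcF (Fridericia correction) and potassium over 0–4 h on day 1 and day 28. Relationships were explored graphically only. Placebo Cmax was set to 0 pg/mL, and below-LLOQ values were plotted as 12.5 pg/mL (half of the 25 pg/mL LLOQ).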

patients with COPD = details: 1200 µg once daily; cited from earlier work
[4] = type: in vivo, human
Method in brief: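 Plasma sampling on day 28 in a subset of patients at overnight sites, after both the morning and the evening inhaled doses: 1 h–0 min pre-dose, then 0–30 min, 30 min–2 h, 2–6 h and 6–11 h post-dose. Samples were assayed by HPLC–MS (LLOQ 25 pg/mL), and concentrations were log-transformed. A two-compartment model with first-order absorption was fitted in NONMEM 7 by Monte Carlo importance sampling.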

## COc1cc(NC(=O)CCN2CCC(OC(=O)Nc3ccccc3-c3ccccc3)CC2)c(Cl)cc1CNC[C@H](O)c1ccc(O)c2[nH]c(=O)ccc12 [GSK961081, batefenterol]
[1]; Emax model of day 29 trough FEV1, 347 COPD patients
  Intercept for E0 (FEV1 at zero dose): 0.0650 L
[1]; Emax model of day 29 trough FEV1 versus total daily dose, 347 COPD patients
  ED50 (dose producing 50 % of the maximum effect): 152 µg
[1]; influence of dosing regimen on the PD model
  Difference between once-daily and twice-daily dosing for day 29 trough FEV1: no apparent difference
[2]; after 28 days of treatment
  Improvement in the trough FEV1: 155 to 277 mL
[2]
  Dose response of QTc prolongation: no apparent dose response
  Onset of action: rapid onset of action
  Tolerability: well tolerated
[2]; in comparison with placebo or salmeterol
  Prolongation of various QTc intervals: 3 to 5 ms
[2]; safety findings of the primary publication
  Effect on glucose levels, potassium levels, heart rate, or blood pressure: no effect
[2]; total daily dose
  Increase in the trough FEV1 from 400 to 800 μg: only a small increase
[3]
  Relationship between maximum QTcF and individual observed Cmax: No clear relationships
  Relationship between maximum glucose and individual observed Cmax: No clear relationships
  Relationship between maximum heart rate and individual observed Cmax: No clear relationships
  Relationship between minimum potassium and individual observed Cmax: No clear relationships
Patients with COPD
  Prolongation of the QT interval: no prolongation of the QT interval
[4]; human, plasma, inhaled
  Vd/F: 6.26 L
[4]; population PK model, column head Log estimate
  Interindividual variability CL/F: 0.594
